Assay outcomes: PubChem, several laboratories
Only a sample is shown.
Rev-RRE block: inhibitors of HIV-1 Rev-RRE RNA interaction. Rev peptide-RRE RNA binding, FRET. inhibition, % at 8 µM. P05866. hit rate 0.79% among 97,000;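 active = inhibition above the screen-wide mean plus 3 SD, cut at about 35% in these data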
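Material: labelled RRE RNA duplex and labelled Rev peptide / Buffer or medium: HEPES pH 7.5 salt buffer with EDTA / Compound dosing: single point, 8 µM final nominal compound concentration / Benchmarks: DMSO low control, neomycin B high control / Timing: 5 min preincubation and 15 min binding, 25 °C / Technique: FRET fluorescence readout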
CYP2C19 act: activators of human cytochrome P450 2C19; activation factor at 5 µM; recombinant CYP2C19, luciferin-H EGE luminescence; hits give high values; 0 = fully inhibited enzyme, 1 = untreated enzyme; 96,000 tested, under 10 active; AID 1025;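 active = activation factor of at least 2 at 5 µM in the primary screen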
Target sequence (P33261 whole entry, looked up): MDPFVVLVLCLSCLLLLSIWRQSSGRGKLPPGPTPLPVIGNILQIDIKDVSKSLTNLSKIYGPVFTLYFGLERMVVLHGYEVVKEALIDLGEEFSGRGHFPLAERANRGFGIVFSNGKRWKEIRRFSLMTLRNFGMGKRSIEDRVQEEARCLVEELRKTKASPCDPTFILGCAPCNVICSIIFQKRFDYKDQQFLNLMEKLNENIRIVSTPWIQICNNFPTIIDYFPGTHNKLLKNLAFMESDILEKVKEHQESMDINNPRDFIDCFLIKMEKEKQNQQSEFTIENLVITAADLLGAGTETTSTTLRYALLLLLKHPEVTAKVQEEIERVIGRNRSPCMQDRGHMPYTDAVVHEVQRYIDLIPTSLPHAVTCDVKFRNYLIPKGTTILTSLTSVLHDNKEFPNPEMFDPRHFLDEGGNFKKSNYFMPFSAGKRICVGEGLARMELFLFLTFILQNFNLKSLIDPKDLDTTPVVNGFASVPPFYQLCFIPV
Cav32 inh: inhibitors of human Cav3.2 T-type calcium channel; AID 449739; hit rate 4% among 100,000; B-score at 10 µM; Cav3.2-expressing cells, Fluo-4 calcium fluorescence FDSS; hits give low values;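 active = single-dose well whose peak fluorescence ratio is a statistical outlier from its plate by either plate-standardised score or position-corrected B-score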
CYP2C9 act: activators of human CYP2C9; recombinant CYP2C9, luciferin-H conversion, luminescence; hits give high values; factor 1 = untreated enzyme, 0 = blocked; activation factor at 5 µM; hit rate 1.4% among 96,000;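 active = activation factor of 2 or more for CYP2C9 at a 5 µM dose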
CYP2C9 inhib: blocks human cytochrome P450 2C9; P11712; CYP2C9 Supersomes, luciferin-H conversion, luminescence; inhibition, % at 5 µM; hit rate 20% among 96,000; AID 777;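 active = blocking of liver enzyme CYP2C9 beyond about 50% at 5 µM, limit read from the data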
CYP2C19 inh: human CYP2C19 inhibition; P33261; CYP2C19 Supersomes, luciferin-H EGE luminescence, 30 min; inhibition, % at 5 µM; hit rate 21% among 96,000;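 active = CYP2C19 inhibition above a set limit at 5 µM in the primary screen, cut at about 50% in these data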
Each line names hits and unclear results; the compound was inactive in the other large screens.

COc1ccc(C2C(C#N)=C(N)Oc3c2sc2nc(C)cc(C)c32)cc1 (stereo unspecified)	none
COc1ccc(CNC(=O)CS(=O)Cc2nc(-c3ccc(C)cc3)oc2C)cc1 (stereo unspecified)	none
Cc1cccc(CC2CC(=O)N(c3ncccn3)C2=O)c1 (stereo unspecified)	none
COc1cccc(CN2CCSCC2)c1	none
COC(=O)C1=C(Nc2ccc(C)cc2)C=C(C)C(C(=O)OC)C1c1ccc(OC)cc1 (stereo unspecified)	Cav32 inh -4.1 (no result: CYP2C19 act, CYP2C9 act, CYP2C9 inhib, CYP2C19 inh)
